inhibition, Fa and IC50 data for one molecule are collected here from ChEMBL document CHEMBL4411287, “Discovery and optimization of a series of 3-substituted indazole derivatives as multi-target kinase inhibitors for the treatment of lung squamous cell carcinoma” (Eur J Med Chem, 2019).

Data set [1] addresses Tyrosine-protein kinase ABL1 (Homo sapiens) (UniProt P00519). Description: Inhibition of ABL (unknown origin) at 1000 nM relative to control.
The target in data set [2] is Ephrin type-A receptor 2 (Homo sapiens) (UniProt P29317). Description: Inhibition of EPH-A2 (unknown origin) at 100 nM relative to control. The procedure, abridged: (§1)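 Purified recombinant kinase domains run in ELISA on precoated poly(Glu,Tyr) 4:1 (20 µg/mL) with 10 µM ATP in 50 mM HEPES pH 7.4, 50 mM MgCl2, 0.5 mM MnCl2, 0.2 mM Na3VO4, 1 mM DTT; 1% DMSO control; 60 min at 37 °C. Phosphotyrosine read by PY99 antibody, HRP anti-mouse IgG, OPD/H2O2 at 490 nm; inhibition = [1−A490/A490control]×100%; two separate experiments.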

Data set [3] is described as follows: Permeability in human Caco2 cells at 5 uM after 120 mins by LC-MS/MS analysis relative to control. It is filed as ADME, cell-based. The note with it: Caco-2, read-out: Fabs. The procedure, abridged: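 Caco-2 (C2BBe1) monolayers grown confluent on collagen-coated transwell membranes. Buffer is HBSS with 10 mM HEPES at pH 7.4 and pH 6.8. Compound 5 µM added to the apical or basolateral side; duplicate samples taken at 120 min and analysed by LC-MS/MS. Results given as Papp A→B and B→A and efflux ratio B→A/A→B.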

The target in data set [4] is Tyrosine-protein kinase JAK2 (Homo sapiens) (UniProt O60674). Description: Inhibition of JAK2 (unknown origin) at 100 nM relative to control. In a few lines:
as §1

The target in data set [5] is Fibroblast growth factor receptor 1 (Homo sapiens, UniProt P11362). Description: Inhibition of FGFR1 (unknown origin) after 60 mins by ELISA.
Data set [6] addresses Mitogen-activated protein kinase 3 (Homo sapiens) (UniProt P27361). The data set is described as follows: Inhibition of ERK1 (unknown origin) at 1000 nM relative to control.
Data set [7] concerns T1, Discoidin domain-containing receptor 2 (Homo sapiens), Q16832 [I638F].
T1 sequence (whole entry): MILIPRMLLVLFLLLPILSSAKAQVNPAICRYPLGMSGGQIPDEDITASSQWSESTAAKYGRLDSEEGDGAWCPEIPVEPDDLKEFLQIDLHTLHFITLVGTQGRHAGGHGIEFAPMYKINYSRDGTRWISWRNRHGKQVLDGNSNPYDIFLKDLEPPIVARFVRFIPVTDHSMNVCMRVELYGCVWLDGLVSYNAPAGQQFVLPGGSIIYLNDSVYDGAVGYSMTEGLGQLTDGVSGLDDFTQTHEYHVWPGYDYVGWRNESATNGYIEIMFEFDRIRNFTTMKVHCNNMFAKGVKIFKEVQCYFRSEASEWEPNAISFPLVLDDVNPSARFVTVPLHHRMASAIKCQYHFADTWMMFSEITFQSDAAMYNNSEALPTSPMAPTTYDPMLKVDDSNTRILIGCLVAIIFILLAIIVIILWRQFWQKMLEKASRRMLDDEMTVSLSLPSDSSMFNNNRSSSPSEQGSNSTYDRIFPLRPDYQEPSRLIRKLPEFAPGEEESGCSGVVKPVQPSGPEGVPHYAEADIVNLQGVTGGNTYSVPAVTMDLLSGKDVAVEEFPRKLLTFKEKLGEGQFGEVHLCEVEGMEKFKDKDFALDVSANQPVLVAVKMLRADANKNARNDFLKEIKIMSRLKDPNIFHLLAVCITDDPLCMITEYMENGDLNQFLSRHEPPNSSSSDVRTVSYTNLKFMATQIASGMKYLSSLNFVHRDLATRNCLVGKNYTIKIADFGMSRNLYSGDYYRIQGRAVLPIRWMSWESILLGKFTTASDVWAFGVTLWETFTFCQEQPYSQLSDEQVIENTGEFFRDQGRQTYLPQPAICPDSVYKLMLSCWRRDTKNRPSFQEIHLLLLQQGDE
Description: Inhibition of DDR2 I638F mutant in human NCI-H2286 cells assessed as decrease in ERK phosphorylation at […] after 2 hrs by Western blot analysis. It is filed as cell-based. In a few lines:
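NCI-H2286 cells exposed to compound for 2 h at 37 °C and lysed in SDS sample buffer. Lysates run on 10% SDS-PAGE and blotted to nitrocellulose. Membranes probed for phospho- and total DDR2, ERK and Akt, with GAPDH as loading control, and detected by HRP secondary antibody and enhanced chemiluminescence.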

Another data set concerns NCI-H2286. Description: Antiproliferative activity against human NCI-H2286 cells after 72 hrs by CCK8 assay. As to conditions: NCI-H2286, 72 h.
The target in data set [8] is Cyclin-dependent kinase 6 (Homo sapiens) (UniProt Q00534). The data set is described as follows: Inhibition of CDK6 (unknown origin) at 100 nM relative to control.
For data set [9], the target named is Tyrosine-protein kinase JAK1 (Homo sapiens) (UniProt P23458). Description: Inhibition of JAK1 (unknown origin) at 1000 nM relative to control. In a few lines:
as §1

For data set [10], the target named is Epidermal growth factor receptor (Homo sapiens) (UniProt P00533). The data set is described as follows: Inhibition of EGFR (unknown origin) at 1000 nM relative to control. The procedure, abridged: as §1
Data set [11] concerns the target Cyclin-dependent kinase 6 (Homo sapiens) (UniProt Q00534). Description: Inhibition of CDK6 (unknown origin) at 10 nM relative to control.
The target of data set [12] is ALK tyrosine kinase receptor (Homo sapiens) (UniProt Q9UM73). The data set is described as follows: Inhibition of ALK (unknown origin) at 10 nM relative to control.
Data set [13] concerns the target Receptor tyrosine-protein kinase erbB-4 (Homo sapiens) (UniProt Q15303). Description: Inhibition of ErbB4 (unknown origin) at 1000 nM relative to control. The procedure, abridged:
as §1

Data set [14] concerns the target Cyclin-dependent kinase 1 (Homo sapiens) (UniProt P06493). The data set is described as follows: Inhibition of CDK1 (unknown origin) at 10 nM relative to control.
In data set [15] the target is Ephrin type-A receptor 2 (Homo sapiens) (UniProt P29317). Description: Inhibition of EPH-A2 (unknown origin) at 10 nM relative to control. The procedure, abridged: as §1
In data set [16] the target is Proto-oncogene tyrosine-protein kinase Src (Homo sapiens) (UniProt P12931). The data set is described as follows: Inhibition of c-Src (unknown origin) at 100 nM relative to control. In a few lines: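 ELISA with purified recombinant kinase on plates precoated with poly(Glu,Tyr) 4:1 at 20 µg/mL. ATP 10 µM in HEPES pH 7.4 buffer with MgCl2, MnCl2, Na3VO4 and DTT. Run 60 min at 37 °C. Detected with anti-phosphotyrosine PY99, HRP secondary antibody and o-phenylenediamine, read at 490 nm. Inhibition % = [1 − A490/A490 control]×100. 1% DMSO as negative control.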

Data set [17] addresses Tyrosine-protein kinase JAK2 (Homo sapiens) (UniProt O60674). The data set is described as follows: Inhibition of JAK2 (unknown origin) at 1000 nM relative to control. The procedure, abridged:
as §1

Data set [18] has as its target Fibroblast growth factor receptor 4 (Homo sapiens) (UniProt P22455). The data set is described as follows: Inhibition of FGFR4 (unknown origin) at 1000 nM relative to control. The procedure, abridged: as §1
Data set [19] addresses Tyrosine-protein kinase JAK1 (Homo sapiens) (UniProt P23458). Description: Inhibition of JAK1 (unknown origin) at 10 nM relative to control. The procedure, abridged:
as §1

Data set [20] deals with Focal adhesion kinase 1 (Homo sapiens) (UniProt Q05397). Description: Inhibition of FAK (unknown origin) at 1000 nM relative to control. In a few lines: as §1

Calls of active or inactive are those of the source. No cut-off for these calls is given here.

Chain of Cyclin-dependent kinase 6 (Homo sapiens) (Q00534 whole entry): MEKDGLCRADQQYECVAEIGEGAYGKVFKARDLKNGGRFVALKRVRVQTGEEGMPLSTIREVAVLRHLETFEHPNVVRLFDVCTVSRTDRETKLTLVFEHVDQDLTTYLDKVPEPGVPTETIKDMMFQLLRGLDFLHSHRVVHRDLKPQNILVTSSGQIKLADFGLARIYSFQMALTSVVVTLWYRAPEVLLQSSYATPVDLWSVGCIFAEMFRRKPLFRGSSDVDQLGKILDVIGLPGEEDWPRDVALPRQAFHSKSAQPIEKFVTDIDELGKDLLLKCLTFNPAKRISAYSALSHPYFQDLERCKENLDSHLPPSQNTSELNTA
Chain of Tyrosine-protein kinase JAK1 (Homo sapiens) (P23458 whole entry): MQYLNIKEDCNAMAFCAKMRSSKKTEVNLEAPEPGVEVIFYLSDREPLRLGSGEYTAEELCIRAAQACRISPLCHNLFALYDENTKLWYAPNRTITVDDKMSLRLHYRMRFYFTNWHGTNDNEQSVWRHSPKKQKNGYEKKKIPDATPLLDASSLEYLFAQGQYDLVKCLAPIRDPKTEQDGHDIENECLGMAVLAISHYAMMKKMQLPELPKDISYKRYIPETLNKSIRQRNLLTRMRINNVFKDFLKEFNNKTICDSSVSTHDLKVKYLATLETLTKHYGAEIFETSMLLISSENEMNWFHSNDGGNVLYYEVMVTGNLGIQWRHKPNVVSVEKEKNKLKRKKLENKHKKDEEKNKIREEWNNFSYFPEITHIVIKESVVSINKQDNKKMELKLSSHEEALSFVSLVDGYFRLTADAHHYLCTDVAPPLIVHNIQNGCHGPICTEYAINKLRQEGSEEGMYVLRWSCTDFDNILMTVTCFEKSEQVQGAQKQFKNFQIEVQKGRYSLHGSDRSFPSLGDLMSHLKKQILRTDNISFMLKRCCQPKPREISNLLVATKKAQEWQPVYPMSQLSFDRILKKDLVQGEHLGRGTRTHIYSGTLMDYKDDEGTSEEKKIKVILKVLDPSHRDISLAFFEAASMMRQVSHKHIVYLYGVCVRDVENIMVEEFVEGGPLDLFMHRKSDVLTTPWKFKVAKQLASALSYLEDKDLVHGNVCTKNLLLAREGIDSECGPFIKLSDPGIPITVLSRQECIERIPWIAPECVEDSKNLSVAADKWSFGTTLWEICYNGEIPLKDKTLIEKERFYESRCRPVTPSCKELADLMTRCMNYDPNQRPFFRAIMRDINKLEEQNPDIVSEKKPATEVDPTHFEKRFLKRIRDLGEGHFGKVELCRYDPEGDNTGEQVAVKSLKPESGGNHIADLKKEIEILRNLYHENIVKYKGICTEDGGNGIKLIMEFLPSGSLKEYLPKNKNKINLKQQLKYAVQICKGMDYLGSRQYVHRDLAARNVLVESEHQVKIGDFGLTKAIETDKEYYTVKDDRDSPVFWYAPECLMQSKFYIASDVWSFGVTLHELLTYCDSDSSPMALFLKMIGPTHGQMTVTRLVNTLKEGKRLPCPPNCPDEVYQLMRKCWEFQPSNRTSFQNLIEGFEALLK
Chain of Ephrin type-A receptor 2 (Homo sapiens) (P29317 whole entry, the tested form may be a part): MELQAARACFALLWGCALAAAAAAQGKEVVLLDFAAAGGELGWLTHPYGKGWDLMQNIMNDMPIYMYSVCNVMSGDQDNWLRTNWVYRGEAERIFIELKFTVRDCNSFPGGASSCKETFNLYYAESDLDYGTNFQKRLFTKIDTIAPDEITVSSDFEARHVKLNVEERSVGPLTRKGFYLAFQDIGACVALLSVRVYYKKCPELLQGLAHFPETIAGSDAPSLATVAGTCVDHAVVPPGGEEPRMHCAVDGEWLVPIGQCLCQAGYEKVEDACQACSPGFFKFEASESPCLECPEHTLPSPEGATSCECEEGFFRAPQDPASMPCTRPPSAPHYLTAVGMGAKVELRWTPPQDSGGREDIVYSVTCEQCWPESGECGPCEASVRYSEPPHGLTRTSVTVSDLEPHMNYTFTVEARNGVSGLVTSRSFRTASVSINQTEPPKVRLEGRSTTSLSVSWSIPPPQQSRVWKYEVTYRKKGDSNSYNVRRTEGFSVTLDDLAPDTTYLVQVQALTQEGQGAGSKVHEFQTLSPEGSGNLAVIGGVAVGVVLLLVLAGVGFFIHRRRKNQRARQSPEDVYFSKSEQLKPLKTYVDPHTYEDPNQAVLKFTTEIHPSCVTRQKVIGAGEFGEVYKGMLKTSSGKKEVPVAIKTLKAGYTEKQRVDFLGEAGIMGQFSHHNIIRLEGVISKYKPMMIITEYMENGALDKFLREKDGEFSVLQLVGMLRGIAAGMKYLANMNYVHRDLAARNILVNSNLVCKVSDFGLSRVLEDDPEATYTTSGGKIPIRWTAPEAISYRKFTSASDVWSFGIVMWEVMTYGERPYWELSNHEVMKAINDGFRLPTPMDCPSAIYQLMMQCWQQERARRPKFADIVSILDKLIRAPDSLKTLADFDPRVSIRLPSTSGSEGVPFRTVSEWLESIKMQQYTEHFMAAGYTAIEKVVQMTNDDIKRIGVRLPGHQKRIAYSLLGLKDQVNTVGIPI
Chain of Tyrosine-protein kinase JAK2 (Homo sapiens) (O60674 whole entry): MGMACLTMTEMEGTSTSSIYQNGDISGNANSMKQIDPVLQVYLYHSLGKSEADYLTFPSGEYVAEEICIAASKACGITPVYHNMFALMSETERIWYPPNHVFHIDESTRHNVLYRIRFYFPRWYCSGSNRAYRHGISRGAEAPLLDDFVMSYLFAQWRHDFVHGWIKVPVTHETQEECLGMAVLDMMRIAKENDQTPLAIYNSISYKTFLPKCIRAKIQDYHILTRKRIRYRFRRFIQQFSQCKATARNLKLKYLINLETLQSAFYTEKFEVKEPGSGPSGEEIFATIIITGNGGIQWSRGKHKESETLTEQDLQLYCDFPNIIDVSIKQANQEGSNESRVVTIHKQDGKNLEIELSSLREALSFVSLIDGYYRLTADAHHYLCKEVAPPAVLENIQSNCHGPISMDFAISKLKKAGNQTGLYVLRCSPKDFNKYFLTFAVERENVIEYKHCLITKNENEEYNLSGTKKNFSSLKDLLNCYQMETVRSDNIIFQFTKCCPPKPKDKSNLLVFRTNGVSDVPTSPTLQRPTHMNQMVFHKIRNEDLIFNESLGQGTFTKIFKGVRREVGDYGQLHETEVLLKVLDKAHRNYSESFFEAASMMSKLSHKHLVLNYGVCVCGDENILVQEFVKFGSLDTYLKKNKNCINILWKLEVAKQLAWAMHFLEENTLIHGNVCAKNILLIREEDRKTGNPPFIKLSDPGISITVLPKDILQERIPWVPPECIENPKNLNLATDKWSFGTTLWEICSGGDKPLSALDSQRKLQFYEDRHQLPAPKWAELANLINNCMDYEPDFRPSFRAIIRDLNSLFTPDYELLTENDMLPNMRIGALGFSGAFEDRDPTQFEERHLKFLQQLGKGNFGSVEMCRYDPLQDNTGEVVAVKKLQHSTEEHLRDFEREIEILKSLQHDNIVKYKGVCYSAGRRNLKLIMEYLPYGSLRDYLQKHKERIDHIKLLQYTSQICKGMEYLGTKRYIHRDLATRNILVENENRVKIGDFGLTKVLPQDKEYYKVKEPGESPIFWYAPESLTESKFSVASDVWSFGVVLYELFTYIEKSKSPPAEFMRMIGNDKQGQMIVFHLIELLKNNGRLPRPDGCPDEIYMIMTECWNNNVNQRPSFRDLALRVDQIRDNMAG
Chain of Fibroblast growth factor receptor 1 (P11362 whole entry): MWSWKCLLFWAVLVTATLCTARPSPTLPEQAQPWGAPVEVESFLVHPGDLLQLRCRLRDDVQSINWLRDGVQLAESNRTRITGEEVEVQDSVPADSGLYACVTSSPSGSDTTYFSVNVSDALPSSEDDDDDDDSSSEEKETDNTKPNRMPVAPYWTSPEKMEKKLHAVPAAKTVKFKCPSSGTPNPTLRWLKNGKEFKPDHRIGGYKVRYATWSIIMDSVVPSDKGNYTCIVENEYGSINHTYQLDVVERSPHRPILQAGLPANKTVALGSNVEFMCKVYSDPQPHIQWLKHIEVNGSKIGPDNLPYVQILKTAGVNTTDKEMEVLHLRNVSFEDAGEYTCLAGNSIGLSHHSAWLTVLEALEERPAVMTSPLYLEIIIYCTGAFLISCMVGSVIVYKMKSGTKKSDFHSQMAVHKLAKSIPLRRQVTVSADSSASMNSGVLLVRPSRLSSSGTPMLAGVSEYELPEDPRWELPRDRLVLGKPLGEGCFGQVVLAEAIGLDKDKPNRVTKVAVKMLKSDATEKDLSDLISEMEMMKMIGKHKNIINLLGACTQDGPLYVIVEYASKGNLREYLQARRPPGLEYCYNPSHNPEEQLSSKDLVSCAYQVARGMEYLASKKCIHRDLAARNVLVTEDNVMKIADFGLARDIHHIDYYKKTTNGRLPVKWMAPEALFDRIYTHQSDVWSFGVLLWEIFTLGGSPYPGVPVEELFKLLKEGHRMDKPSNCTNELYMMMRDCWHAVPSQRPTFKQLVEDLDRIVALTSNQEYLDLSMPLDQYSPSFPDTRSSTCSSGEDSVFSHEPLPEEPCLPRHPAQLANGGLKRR
Chain of Mitogen-activated protein kinase 3 (Homo sapiens) (P27361 whole entry, the tested form may be a part): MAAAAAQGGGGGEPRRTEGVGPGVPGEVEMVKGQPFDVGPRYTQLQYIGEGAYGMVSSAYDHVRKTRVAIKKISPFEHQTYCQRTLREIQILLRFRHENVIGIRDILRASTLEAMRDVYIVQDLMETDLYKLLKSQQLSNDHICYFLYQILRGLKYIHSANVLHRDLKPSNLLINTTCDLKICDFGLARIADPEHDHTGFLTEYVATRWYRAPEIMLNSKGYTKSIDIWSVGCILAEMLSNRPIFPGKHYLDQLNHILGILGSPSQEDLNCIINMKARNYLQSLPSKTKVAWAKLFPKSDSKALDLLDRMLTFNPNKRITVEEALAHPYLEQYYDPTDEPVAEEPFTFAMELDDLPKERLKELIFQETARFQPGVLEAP

In the case of `Cc1ccc(C(=O)Nc2cccc(C(F)(F)F)c2)cc1-c1ccc2c(-c3cnn(C4CC4)c3)n[nH]c2c1`, the inhibition was found to be 100% in data set [1]; 100% in data set [2]; 2.5% in data set [4]; 3.8% in data set [6]; 2.6% in data set [8]; 31.2% in [9]. Moreover, the inhibition was 18.1% in [10]; 0.5% in data set [11]; 60% in [12]; 36.9% in [13]; -0.1% in data set [14]; 86.6% in [15]. Further, the inhibition in [16] worked out at 87.6%; in data set [17], 16.8%; in data set [18], 72.4%; in data set [19] it was 0.2%; in data set [20], 81.7%. Also, the Fa at 2 h, 5 µM in data set [3] is 48.6%. In addition, the half-inhibitory concentration (IC50) in [5] is 31.1 nM; in the data set on NCI-H2286, 93 nM. Moreover, in [7], the inhibition result is “Active”.
